pIC50: −log10 of the molar value. Activity calls are given as the source filed them. The calls are words filed in the database; no cut-off is given here.
How the values were obtained:
Rattus norvegicus [1] = species on record: Rattus norvegicus; assay: Inhibition of rat CAM2 at 10 uM by liquid scintillation counting in presence of [33gammaP]ATP
How it was run: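 CaM kinase II from rat brain; [γ33-P]ATP plus autocamtide-2 (5 µM); staurosporine reference; labelled autocamtide-2 counted by liquid scintillation; compounds at 10 µM.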

[2] = molecular target: D(3) dopamine receptor (Homo sapiens) (UniProt P35462); assay: Displacement of [3H]spiperone from human recombinant dopamine D3 receptor expressed in CHO cells at 10 uM; assay type: cell-based
How it was run: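 Human recombinant D3 receptor from CHO cells; [3H]spiperone 0.3 nM as ligand; (+)-buctaclamol reference compound.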

[3] = molecular target: Proto-oncogene tyrosine-protein kinase Src (Homo sapiens) (UniProt P12931); assay: Inhibition of Src at 10 uM
[4] = molecular target: D(2) dopamine receptor (Homo sapiens) (UniProt P14416); assay: Displacement of [3H]spiperone from human recombinant dopamine D2 receptor expressed in CHO cells at 10 uM; assay type: cell-based
How it was run: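 Human recombinant D2 receptor expressed in CHO cells; [3H]spiperone ligand at 0.3 nM; (+)-buctaclamol as reference compound.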

Bos taurus = species on record: Bos taurus; assay: Inhibition of bovine thymus p56LCK at 10 uM by liquid scintillation counting in presence of [33gammaP]ATP
How it was run: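 p56lck from bovine thymus; [γ33-P]ATP with polyGT (0.5 mg/mL) substrate; staurosporine reference; liquid scintillation read-out; compounds tested at 10 µM.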

[5] = Displacement of [3H]QNB from muscarinic receptor at 10 uM
[6] = molecular target: Tyrosine-protein kinase ABL1 (Mus musculus) (UniProt P00520); assay: Inhibition of mouse recombinant Abl expressed in Escherichia coli at 10 uM by fluorescence polarization
Rattus norvegicus [7] = species on record: Rattus norvegicus; assay: Displacement of [3H]AMPA from AMPA receptor in rat cerebral cortex at 10 uM; assay type: tissue-based
[8] = molecular target: Epidermal growth factor receptor (Homo sapiens) (UniProt P00533); assay: Inhibition of EGFR in human A431 at 10 uM by liquid scintillation counting in presence of [33gammaP]ATP
How it was run: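 EGFR kinase from A-431 cells; substrate [γ33-P]ATP plus poly GAT (0.48 mg/mL); PD 153035 reference; product measured by liquid scintillation; compounds at 10 µM.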

Rattus norvegicus [9] = species on record: Rattus norvegicus; assay: Inhibition of rat recombinant MAPK at 10 uM by liquid scintillation counting in presence of [33gammaP]ATP
How it was run: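 Rat recombinant ERK42 MAP kinase expressed in E. coli; [γ33-P]ATP with MBP (0.5 mg/mL); staurosporine reference; liquid scintillation read-out; 10 µM compound.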

[10] = molecular target: Glutamate NMDA receptor (Rattus norvegicus) (UniProt P35439+Q00959+Q00960+Q00961+Q62645+Q8VHN2+Q9R1M7); assay: Displacement of [3H]CGP39653 from NMDA receptor in rat cerebral cortex at 10 uM; assay type: tissue-based
Rattus norvegicus [11] = species on record: Rattus norvegicus; assay: Displacement of [3H]cystisine from alpha-BGTX insensitive nicotinic acetylcholine receptor in rat cerebral cortex at 10 uM; assay type: tissue-based
[12] = system: 5-HT (non-selective) serotonin receptor (Rattus norvegicus); assay: Inhibition of [3H]serotonine binding to non-selective 5-HT serotoninergic receptor in rat cerebral cortex at 10 uM
[13] = molecular target: Insulin receptor (Homo sapiens) (UniProt P06213); assay: Inhibition of human recombinant IR at 10 uM by liquid scintillation counting in presence of [33gammaP]ATP
How it was run: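 Human recombinant insulin receptor kinase; [γ33-P]ATP plus poly GT (0.03 mg/mL); staurosporine reference; liquid scintillation detection; 10 µM compound.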

[14] = molecular target: T1, Alpha-2A adrenergic receptor (Rattus norvegicus) (UniProt P22909); assay: Displacement of [3H]RX821002 from alpha2 adrenoceptor in rat cerebral cortex at 10 uM; assay type: tissue-based
T1 sequence (whole entry): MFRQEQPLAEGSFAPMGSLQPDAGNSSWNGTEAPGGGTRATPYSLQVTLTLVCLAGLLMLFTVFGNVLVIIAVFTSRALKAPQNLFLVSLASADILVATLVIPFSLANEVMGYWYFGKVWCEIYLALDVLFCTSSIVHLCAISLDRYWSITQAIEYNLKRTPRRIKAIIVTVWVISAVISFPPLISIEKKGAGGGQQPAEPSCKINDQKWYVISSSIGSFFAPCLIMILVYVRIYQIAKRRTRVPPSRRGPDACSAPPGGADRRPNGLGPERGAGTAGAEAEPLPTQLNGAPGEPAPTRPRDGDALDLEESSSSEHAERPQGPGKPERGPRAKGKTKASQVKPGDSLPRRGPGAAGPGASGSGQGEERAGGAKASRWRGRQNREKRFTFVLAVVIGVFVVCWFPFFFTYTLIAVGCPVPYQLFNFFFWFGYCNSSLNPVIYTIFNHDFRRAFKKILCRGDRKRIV
How it was run: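 Rat cerebral cortex source; [3H]RX 821002 ligand at 0.5 nM; yohimbine as reference compound; non-selective alpha-2 site.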

[15] = molecular target: Dual specificity mitogen-activated protein kinase kinase 1 (Oryctolagus cuniculus) (UniProt P29678); assay: Inhibition of rabbit recombinant MEK1 expressed in Escherichia coli at 10 uM by liquid scintillation counting in presence of [33gammaP]ATP
How it was run: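 Rabbit recombinant MEK1 from E. coli; ATP plus unactivated MAP kinase (0.01 mg/mL) as substrate; staurosporine reference; liquid scintillation detection; 10 µM.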

Rattus norvegicus [16] = species on record: Rattus norvegicus; assay: Displacement of [3H]cystisine from alpha-BGTX sensitive nicotinic acetylcholine receptor in rat cerebral cortex; assay type: tissue-based; parameters: concentration or dose not given beside the values; conditions: concentration not given here
[17] = molecular target: Glycogen synthase kinase-3 beta (Homo sapiens, UniProt P49841); assay: Inhibition of GSK3-beta by liquid scintillation counting
How it was run: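 GSK-3β enzyme incubated with test compound at various concentrations, GS-1 peptide substrate (15 mM as printed), 15 μM ATP plus 0.2 μCi [γ-32P]ATP, in 50 mM Tris pH 7.5, 10 mM MgCl2, 1 mM EGTA, 1 mM EDTA; 20 min at 37 °C. Aliquots spotted on P81 phosphocellulose, washed in 1% phosphoric acid, counted by liquid scintillation.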

[18] = molecular target: Glycogen synthase kinase-3 beta (Mus musculus) (UniProt Q9WV60); assay: Inhibition of GSK-3-beta-mediated tau phosphorylation in mouse granule cerebellar neurons cells after 16 hrs by Western blot
How it was run: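 Cerebellar granule neurons from P6 mice, plated on poly-L-lysine and grown 48 h in serum-free neurobasal/B-27 with 12.5 mM KCl; compounds 0.5–25 µM; LiCl 10 mM positive control with excess myo-inositol; lysates blotted with PHF-1 and Tau-1, normalised to β-actin, densitometry; mean of three experiments, control = 100 r.u.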

Sequence of Insulin receptor (Homo sapiens) (P06213 28-758 limits assumed): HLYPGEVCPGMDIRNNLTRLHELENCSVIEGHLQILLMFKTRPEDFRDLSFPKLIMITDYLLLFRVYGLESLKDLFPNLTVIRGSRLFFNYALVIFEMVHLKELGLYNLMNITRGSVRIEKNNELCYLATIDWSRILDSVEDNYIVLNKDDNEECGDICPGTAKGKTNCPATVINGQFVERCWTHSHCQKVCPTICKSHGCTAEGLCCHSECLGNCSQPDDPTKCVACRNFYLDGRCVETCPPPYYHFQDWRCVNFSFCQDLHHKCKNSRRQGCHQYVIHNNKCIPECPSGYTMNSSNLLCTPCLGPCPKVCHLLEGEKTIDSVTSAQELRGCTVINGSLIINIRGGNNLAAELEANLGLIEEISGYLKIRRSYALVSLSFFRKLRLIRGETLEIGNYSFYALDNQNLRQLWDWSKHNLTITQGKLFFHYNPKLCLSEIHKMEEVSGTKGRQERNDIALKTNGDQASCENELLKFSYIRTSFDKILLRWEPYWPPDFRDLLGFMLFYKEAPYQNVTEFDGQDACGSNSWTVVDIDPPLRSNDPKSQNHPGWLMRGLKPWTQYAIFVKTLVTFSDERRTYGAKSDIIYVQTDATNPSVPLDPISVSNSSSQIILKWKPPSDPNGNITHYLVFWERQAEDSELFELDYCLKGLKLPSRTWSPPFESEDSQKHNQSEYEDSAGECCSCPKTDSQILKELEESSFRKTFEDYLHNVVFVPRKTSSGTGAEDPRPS
Sequence of Insulin receptor (Homo sapiens) (P06213 763-1382 limits assumed): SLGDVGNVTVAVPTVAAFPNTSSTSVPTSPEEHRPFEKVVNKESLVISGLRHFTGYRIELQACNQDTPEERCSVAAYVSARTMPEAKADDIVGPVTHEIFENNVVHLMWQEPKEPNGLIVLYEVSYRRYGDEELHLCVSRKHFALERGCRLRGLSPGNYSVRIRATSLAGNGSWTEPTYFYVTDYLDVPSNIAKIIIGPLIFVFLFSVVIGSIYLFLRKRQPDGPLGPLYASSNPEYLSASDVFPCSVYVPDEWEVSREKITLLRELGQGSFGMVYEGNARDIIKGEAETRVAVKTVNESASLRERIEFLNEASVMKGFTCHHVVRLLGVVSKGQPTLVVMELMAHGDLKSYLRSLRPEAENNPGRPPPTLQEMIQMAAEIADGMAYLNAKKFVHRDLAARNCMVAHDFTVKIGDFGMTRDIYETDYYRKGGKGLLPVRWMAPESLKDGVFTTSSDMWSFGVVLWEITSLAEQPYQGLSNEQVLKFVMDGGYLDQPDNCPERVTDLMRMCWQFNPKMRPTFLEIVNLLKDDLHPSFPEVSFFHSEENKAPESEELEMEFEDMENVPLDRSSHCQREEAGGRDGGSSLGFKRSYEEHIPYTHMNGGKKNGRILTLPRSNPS
Sequence of Glycogen synthase kinase-3 beta (P49841 whole entry): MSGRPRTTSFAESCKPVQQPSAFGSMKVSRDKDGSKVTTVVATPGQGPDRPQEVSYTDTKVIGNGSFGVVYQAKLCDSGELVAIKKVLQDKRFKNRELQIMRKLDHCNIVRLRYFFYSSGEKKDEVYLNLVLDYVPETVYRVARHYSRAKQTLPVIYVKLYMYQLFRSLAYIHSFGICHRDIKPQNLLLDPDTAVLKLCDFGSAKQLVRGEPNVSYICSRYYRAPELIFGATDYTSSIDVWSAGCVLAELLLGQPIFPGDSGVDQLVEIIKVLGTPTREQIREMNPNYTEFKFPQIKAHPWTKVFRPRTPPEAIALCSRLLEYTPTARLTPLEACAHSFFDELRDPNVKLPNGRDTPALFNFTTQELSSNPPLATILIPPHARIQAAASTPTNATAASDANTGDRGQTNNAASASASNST
Sequence of Epidermal growth factor receptor (Homo sapiens) (P00533 whole entry): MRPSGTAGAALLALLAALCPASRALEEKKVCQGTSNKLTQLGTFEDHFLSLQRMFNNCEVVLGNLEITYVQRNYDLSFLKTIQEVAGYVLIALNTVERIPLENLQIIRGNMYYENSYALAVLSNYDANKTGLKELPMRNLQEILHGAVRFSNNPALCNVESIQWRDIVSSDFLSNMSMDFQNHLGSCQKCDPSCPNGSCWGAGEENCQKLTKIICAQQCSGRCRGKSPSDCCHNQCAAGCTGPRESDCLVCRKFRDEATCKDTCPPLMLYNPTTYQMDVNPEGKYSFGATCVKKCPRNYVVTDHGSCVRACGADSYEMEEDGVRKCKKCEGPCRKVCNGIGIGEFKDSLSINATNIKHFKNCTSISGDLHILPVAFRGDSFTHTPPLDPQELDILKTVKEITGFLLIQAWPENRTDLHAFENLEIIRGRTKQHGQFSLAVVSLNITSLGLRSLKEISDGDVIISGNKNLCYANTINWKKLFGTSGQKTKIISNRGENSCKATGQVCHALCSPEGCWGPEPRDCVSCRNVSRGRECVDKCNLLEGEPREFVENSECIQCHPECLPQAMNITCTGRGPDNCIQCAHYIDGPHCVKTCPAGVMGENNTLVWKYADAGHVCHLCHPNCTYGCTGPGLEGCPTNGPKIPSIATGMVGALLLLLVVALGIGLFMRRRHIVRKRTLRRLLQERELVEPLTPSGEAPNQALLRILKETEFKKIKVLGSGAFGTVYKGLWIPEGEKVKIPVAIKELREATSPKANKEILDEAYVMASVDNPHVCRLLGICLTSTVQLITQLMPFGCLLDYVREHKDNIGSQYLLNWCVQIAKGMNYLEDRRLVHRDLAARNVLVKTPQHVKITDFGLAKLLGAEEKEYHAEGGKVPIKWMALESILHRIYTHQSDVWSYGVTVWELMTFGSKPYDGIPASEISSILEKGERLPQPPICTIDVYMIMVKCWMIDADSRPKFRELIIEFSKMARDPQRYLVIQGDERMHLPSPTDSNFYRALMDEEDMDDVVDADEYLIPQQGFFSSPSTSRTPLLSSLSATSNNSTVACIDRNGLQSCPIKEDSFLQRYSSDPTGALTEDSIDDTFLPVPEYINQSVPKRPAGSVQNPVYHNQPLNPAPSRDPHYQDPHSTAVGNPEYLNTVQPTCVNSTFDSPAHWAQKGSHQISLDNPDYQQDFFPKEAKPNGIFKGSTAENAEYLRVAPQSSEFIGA
Sequence of D(3) dopamine receptor (Homo sapiens) (P35462 whole entry): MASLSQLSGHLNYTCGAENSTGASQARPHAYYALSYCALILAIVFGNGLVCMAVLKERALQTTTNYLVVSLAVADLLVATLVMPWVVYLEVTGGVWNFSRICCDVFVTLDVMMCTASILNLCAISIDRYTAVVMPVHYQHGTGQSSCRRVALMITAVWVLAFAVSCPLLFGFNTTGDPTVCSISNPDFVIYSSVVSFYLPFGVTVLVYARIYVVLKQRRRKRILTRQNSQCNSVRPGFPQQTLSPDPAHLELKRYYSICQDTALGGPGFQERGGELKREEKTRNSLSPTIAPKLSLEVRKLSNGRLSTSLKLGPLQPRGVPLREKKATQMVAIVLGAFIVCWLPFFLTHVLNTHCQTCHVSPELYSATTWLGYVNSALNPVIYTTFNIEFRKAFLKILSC
Sequence of Proto-oncogene tyrosine-protein kinase Src (Homo sapiens) (P12931 2-536 limits assumed): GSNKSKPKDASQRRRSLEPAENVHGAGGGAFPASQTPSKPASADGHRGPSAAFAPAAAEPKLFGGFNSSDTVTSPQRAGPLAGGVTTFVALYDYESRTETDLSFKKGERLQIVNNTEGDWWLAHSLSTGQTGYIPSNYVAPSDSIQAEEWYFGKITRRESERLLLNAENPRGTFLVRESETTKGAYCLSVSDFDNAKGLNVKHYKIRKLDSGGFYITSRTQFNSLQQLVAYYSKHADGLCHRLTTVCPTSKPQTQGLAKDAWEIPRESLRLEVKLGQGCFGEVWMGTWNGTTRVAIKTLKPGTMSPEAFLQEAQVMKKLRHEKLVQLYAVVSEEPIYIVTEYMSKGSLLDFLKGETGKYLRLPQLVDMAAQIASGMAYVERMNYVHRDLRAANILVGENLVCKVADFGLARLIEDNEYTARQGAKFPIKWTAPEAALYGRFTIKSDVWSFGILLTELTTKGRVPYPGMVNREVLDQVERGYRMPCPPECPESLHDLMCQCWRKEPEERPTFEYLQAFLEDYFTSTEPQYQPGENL
Sequence of D(2) dopamine receptor (Homo sapiens) (P14416 whole entry): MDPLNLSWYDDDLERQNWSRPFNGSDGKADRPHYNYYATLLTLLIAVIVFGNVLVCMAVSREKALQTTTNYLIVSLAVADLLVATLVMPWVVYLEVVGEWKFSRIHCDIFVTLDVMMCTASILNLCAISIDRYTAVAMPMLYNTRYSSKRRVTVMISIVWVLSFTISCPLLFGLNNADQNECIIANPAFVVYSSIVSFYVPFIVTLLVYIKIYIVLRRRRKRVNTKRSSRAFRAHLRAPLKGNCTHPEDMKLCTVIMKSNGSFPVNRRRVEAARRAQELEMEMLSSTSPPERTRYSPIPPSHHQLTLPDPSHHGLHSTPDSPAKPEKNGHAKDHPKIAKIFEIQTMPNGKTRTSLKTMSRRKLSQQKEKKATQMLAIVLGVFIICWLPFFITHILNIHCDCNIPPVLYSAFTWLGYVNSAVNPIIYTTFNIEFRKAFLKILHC
Sequence of Dual specificity mitogen-activated protein kinase kinase 1 (Oryctolagus cuniculus) (P29678 whole entry): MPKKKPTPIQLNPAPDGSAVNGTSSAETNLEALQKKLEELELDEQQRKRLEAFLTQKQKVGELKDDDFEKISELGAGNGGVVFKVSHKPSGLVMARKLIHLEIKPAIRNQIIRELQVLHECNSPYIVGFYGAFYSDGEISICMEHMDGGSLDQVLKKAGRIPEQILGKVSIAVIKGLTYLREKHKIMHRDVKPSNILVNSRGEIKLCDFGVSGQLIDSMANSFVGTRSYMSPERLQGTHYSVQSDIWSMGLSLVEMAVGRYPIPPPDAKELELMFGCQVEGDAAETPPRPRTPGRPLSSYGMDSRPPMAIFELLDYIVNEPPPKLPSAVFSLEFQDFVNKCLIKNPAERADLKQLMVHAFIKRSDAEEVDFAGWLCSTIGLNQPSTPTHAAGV
Sequence of Glycogen synthase kinase-3 beta (Mus musculus) (Q9WV60 whole entry, looked up): as the sequence (P49841 whole entry) above, with T390P, T392A, A400T, T402A counted along it

Cc1sc(C(=O)CCl)cc1C(=O)CCl
inhibition (Rattus norvegicus [1]): < 10% | inhibition [2]: < 10% | inhibition [3]: 54% | inhibition [4]: < 10% | inhibition (Bos taurus): 17% | inhibition [5]: < 10% | inhibition [6]: < 10% | inhibition (Rattus norvegicus [7]): < 10% | inhibition [8]: 25% | inhibition (Rattus norvegicus [9]): < 10% | inhibition [10]: < 10% | inhibition (Rattus norvegicus [11]): < 10% | inhibition [12]: < 10% | inhibition [13]: 12% | inhibition [14]: < 10% | inhibition [15]: < 10% | inhibition (Rattus norvegicus [16]): < 10%

O=C(CCl)c1cc(Cl)sc1Cl
inhibition (Rattus norvegicus [1]): 10% | inhibition [2]: < 10% | inhibition [3]: 12% | inhibition [4]: < 10% | inhibition (Bos taurus): 41% | inhibition [5]: < 10% | inhibition [6]: < 10% | inhibition (Rattus norvegicus [7]): 17% | inhibition [8]: < 10% | inhibition (Rattus norvegicus [9]): < 10% | inhibition [10]: < 10% | inhibition (Rattus norvegicus [11]): < 10% | inhibition [12]: 12% | inhibition [13]: < 10% | inhibition [14]: < 10% | inhibition [15]: < 10% | inhibition (Rattus norvegicus [16]): < 10%

O=C(CBr)c1sc(Br)cc1Br
pIC50 [17]: 6.00

O=C(CCl)c1scc(Br)c1Br
inhibition (Rattus norvegicus [1]): < 10% | inhibition [2]: 12% | inhibition [4]: < 10% | inhibition (Bos taurus): 20% | inhibition [5]: 11% | inhibition [6]: < 10% | inhibition (Rattus norvegicus [7]): < 10% | inhibition [8]: < 10% | inhibition (Rattus norvegicus [9]): < 10% | inhibition [10]: < 10% | inhibition (Rattus norvegicus [11]): < 10% | inhibition [12]: < 10% | inhibition [13]: < 10% | inhibition [14]: < 10% | inhibition [15]: < 10% | inhibition (Rattus norvegicus [16]): < 10%

CC(=O)c1csc(C(=O)CCl)c1
inhibition (Rattus norvegicus [1]): < 10% | inhibition [2]: < 10% | inhibition [3]: 22% | inhibition [4]: < 10% | inhibition (Bos taurus): < 10% | inhibition [5]: < 10% | inhibition [6]: < 10% | inhibition (Rattus norvegicus [7]): < 10% | inhibition [8]: < 10% | inhibition (Rattus norvegicus [9]): < 10% | inhibition [10]: < 10% | inhibition (Rattus norvegicus [11]): 17% | inhibition [12]: < 10% | inhibition [13]: < 10% | inhibition [14]: < 10% | inhibition [15]: 12% | inhibition (Rattus norvegicus [16]): < 10%

O=C(CCl)c1cscc1Cl
inhibition (Rattus norvegicus [1]): < 10% | inhibition [2]: < 10% | inhibition [3]: 24% | Activity [18]: Active | inhibition [4]: 13% | inhibition (Bos taurus): 31% | inhibition [5]: < 10% | inhibition [6]: < 10% | inhibition (Rattus norvegicus [7]): < 10% | inhibition [8]: < 10% | inhibition (Rattus norvegicus [9]): < 10% | inhibition [10]: 16% | inhibition (Rattus norvegicus [11]): < 10% | inhibition [12]: < 10% | inhibition [13]: < 10% | inhibition [14]: < 10% | inhibition [15]: < 10% | inhibition (Rattus norvegicus [16]): < 10%

O=C(CBr)c1ccc(Br)s1
pIC50 [17]: 6.00

CC(=O)c1ccccc1 [ACETOPHENONE]
pIC50 [17]: < 4.00

O=C(Nn1c2ccccc2c2ccccc21)c1ccccc1
pIC50 [17]: < 4.00

O=C(CBr)c1cc(Br)c(Br)s1
inhibition (Rattus norvegicus [1]): < 10% | inhibition [2]: < 10% | inhibition [3]: 76% | inhibition [4]: < 10% | inhibition (Bos taurus): < 10% | inhibition [5]: < 10% | inhibition [6]: < 10% | inhibition (Rattus norvegicus [7]): < 10% | inhibition [8]: < 10% | inhibition (Rattus norvegicus [9]): < 10% | inhibition [10]: < 10% | inhibition (Rattus norvegicus [11]): < 10% | inhibition [12]: < 10% | pIC50 [17]: 6.00 | inhibition [13]: 12% | inhibition [14]: < 10% | inhibition [15]: < 10% | inhibition (Rattus norvegicus [16]): < 10%

CCOC(=O)c1sc(C)c(C)c1O
pIC50 [17]: < 4.00

CCOC(=O)c1cccs1
pIC50 [17]: < 4.00

O=Cc1cc(Br)c(Br)s1
pIC50 [17]: < 4.00

CCSC1=NC(c2ccccc2)=NN(c2ccccc2)c2ccccc21
pIC50 [17]: < 4.00

O=Cc1cccs1 [2-THIOPHENENECARBOXALDEHYDE]
pIC50 [17]: < 4.00

— ChEMBL document CHEMBL1152606, “Thienylhalomethylketones: Irreversible glycogen synthase kinase 3 inhibitors as useful pharmacological tools” (Bioorg Med Chem, 2009)
